Experimental data from ChEMBL document CHEMBL1671867, “Novel polymyxin derivatives carrying only three positive charges are effective antibacterial agents” (Antimicrob Agents Chemother, 2008).
Converted amounts (≈) assume the structure as drawn. One block for each compound: values may come before it. The source made the active and inactive calls. The calls are words filed in the database; no cut-off is given here. Bridge positions count the residues as written; N and C are the ends. Square brackets hold non-standard residues; d marks the D form. Peptide text beside a SMILES is read from it. * marks the point of attachment. Decanoyl = CCCCCCCCCC(=O)*; Dab = NCC[C@H](N)C(=O)O

What was measured:
Escherichia coli [1] = experiment: Antibacterial activity against Escherichia coli by CLSI M7-A7 agar dilution method; format: functional
Procedure, shortened: (§1)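 Agar dilution on Mueller-Hinton agar with test substance at 0.25 to 32 μg/ml in twofold steps. Spots of about 10^4 CFU applied with a multipoint inoculator.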

Klebsiella pneumoniae [2] = experiment: Antibacterial activity against Klebsiella pneumoniae CCUG45421 by CLSI M7-A7 agar dilution method; format: functional; procedure, shortened: as §1
Acinetobacter baumannii [3] = experiment: Antibacterial activity against Acinetobacter baumannii by CLSI M7-A7 agar dilution method; format: functional
Escherichia coli [4] = experiment: Antibacterial activity against Escherichia coli IH3080 assessed as growth inhibition at 10 ug after 18 hrs by […] in presence of 1 ug/ml rifampin; format: functional
Klebsiella pneumoniae [5] = experiment: Antibacterial activity against Klebsiella pneumoniae by CLSI M7-A7 agar dilution method; format: functional; procedure, shortened: as §1
Escherichia coli [6] = experiment: Antibacterial activity against Escherichia coli SC 9253 by CLSI M7-A7 agar dilution method; format: functional; procedure, shortened: as §1
Escherichia coli [7] = experiment: Antibacterial activity against Escherichia coli ATCC […] by CLSI M7-A7 agar dilution method; format: functional
Escherichia coli [8] = experiment: Antibacterial activity against Escherichia coli IH3080 assessed as reduction in bacterial count at 2 ug/ml using 2 day old compound stock solution; format: functional; design: scale not given: the % may be the effect or the level left
Serratia marcescens = experiment: Antibacterial activity against Serratia marcescens ATCC 8100 by CLSI M7-A7 agar dilution method; format: functional; procedure, shortened: as §1
Citrobacter freundii = experiment: Antibacterial activity against Citrobacter freundii ATCC 8090 by CLSI M7-A7 agar dilution method; format: functional
Escherichia coli [9] = experiment: Antibacterial activity against Escherichia coli IH3080 assessed as growth inhibition at 10 ug after 18 hrs by […]; format: functional
Enterobacter cloacae [10] = experiment: Antibacterial activity against Enterobacter cloacae CCUG52947 by CLSI M7-A7 agar dilution method; format: functional
Enterobacter cloacae [11] = experiment: Antibacterial activity against Enterobacter cloacae by CLSI M7-A7 agar dilution method; format: functional
Escherichia coli [12] = experiment: Antibacterial activity against Escherichia coli SC 9252 by CLSI M7-A7 agar dilution method; format: functional
Klebsiella oxytoca [13] = experiment: Antibacterial activity against Klebsiella oxytoca CCUG51683 by CLSI M7-A7 agar dilution method; format: functional; procedure, shortened: as §1
Escherichia coli [14] = experiment: Antibacterial activity against Escherichia coli IH3080 by CLSI M7-A7 agar dilution method; format: functional
Enterobacter cloacae [15] = experiment: Antibacterial activity against Enterobacter cloacae ATCC 23355 by CLSI M7-A7 agar dilution method; format: functional
Staphylococcus aureus = experiment: Antibacterial activity against Staphylococcus aureus ATCC 25923 by CLSI M7-A7 agar dilution method; format: functional; procedure, shortened: as §1
Acinetobacter baumannii [16] = experiment: Antibacterial activity against Acinetobacter baumannii ATCC 19606 by CLSI M7-A7 agar dilution method; format: functional
Candida albicans = experiment: Antibacterial activity against Candida albicans ATCC 28366 by CLSI M7-A7 agar dilution method; format: functional
Klebsiella oxytoca [17] = experiment: Antibacterial activity against Klebsiella oxytoca ATCC 13182 by CLSI M7-A7 agar dilution method; format: functional; procedure, shortened: as §1
Pseudomonas aeruginosa = experiment: Antibacterial activity against Pseudomonas aeruginosa ATCC 27853 by CLSI M7-A7 agar dilution method; format: functional; procedure, shortened: as §1
V79 = experiment: Cytotoxicity against chinese hamster V79 cells at […] to 128 ug/ml after 24 hrs; format: cell-based, Cricetulus griseus; conditions: v79, 24 h
[18] = Inhibition of [3H]gentamicin binding to brush border membrane of renal cortex
Procedure, shortened: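 Brush border membrane vesicles prepared from male albino rat renal cortex by Mg2+-EGTA precipitation. Incubated with 20 μM [3H]gentamicin in 10 mM HEPES pH 7.5 with 300 mM mannitol, with or without compound, 60 min at 4°C. Then filtered, washed, and bound radioactivity counted by scintillation. IC50 fitted with the Hill equation.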

Escherichia coli [19] = experiment: Antibacterial activity against Escherichia coli IH3080 assessed as reduction in bacterial count at 2 ug/ml using fresh compound stock solution; format: functional, organism-based

MIC (Escherichia coli [1]): 0.5 µg/mL (≈ 0.465 µM)
MIC (Klebsiella pneumoniae [2]): 4 µg/mL (≈ 3.72 µM)
MIC (Acinetobacter baumannii [3]): 4 µg/mL (≈ 3.72 µM)
MIC (Klebsiella pneumoniae [5]): 1 µg/mL (≈ 0.929 µM)
MIC (Escherichia coli [6]): > 32 µg/mL
MIC (Escherichia coli [7]): 1 µg/mL (≈ 0.929 µM)
MIC (Serratia marcescens): > 32 µg/mL
MIC (Citrobacter freundii): 2 µg/mL (≈ 1.86 µM)
MIC (Enterobacter cloacae [10]): 2 µg/mL (≈ 1.86 µM)
MIC (Enterobacter cloacae [11]): 2 µg/mL (≈ 1.86 µM)
MIC (Escherichia coli [12]): 32 µg/mL (≈ 29.7 µM)
MIC (Klebsiella oxytoca [13]): 2 µg/mL (≈ 1.86 µM)
MIC (Escherichia coli [14]): 1 µg/mL (≈ 0.929 µM)
MIC (Enterobacter cloacae [15]): 2 µg/mL (≈ 1.86 µM)
MIC (Staphylococcus aureus): > 32 µg/mL
MIC (Acinetobacter baumannii [16]): 8 µg/mL (≈ 7.43 µM)
MIC (Candida albicans): > 32 µg/mL
MIC (Klebsiella oxytoca [17]): 2 µg/mL (≈ 1.86 µM)
MIC (Pseudomonas aeruginosa): 8 µg/mL (≈ 7.43 µM)
SMILES: CCCCCCCC(=O)N[C@H](C(=O)N[C@H](CO)C(=O)N[C@H]1CCNC(=O)[C@H]([C@@H](C)O)NC(=O)[C@H](CCN)NC(=O)[C@H](CCN)NC(=O)[C@H](CC(C)C)NC(=O)[C@@H](Cc2ccccc2)NC(=O)[C@H](CCN)NC1=O)[C@@H](C)O
inhibition zone (IZ) (Escherichia coli [4]): 214 mm2
Activity (Escherichia coli [8]): 98%
inhibition zone (IZ) (Escherichia coli [9]): 171 mm2

IC50 [18]: 198 µM
SMILES: CCCCCCCCCC(=O)N[C@H](C(=O)N[C@H](CO)C(=O)N[C@H]1CCNC(=O)[C@H]([C@@H](C)O)NC(=O)[C@H](CCN)NC(=O)[C@H](CCN)NC(=O)[C@H](CC(C)C)NC(=O)[C@@H](Cc2ccccc2)NC(=O)[C@H](CCN)NC1=O)[C@@H](C)O (Decanoyl-T[dS][Dab][Dab][dF]L[Dab][Dab]T; lactam 3-C)
Activity (V79): Non-toxic

SMILES: CCCCCCCC(=O)N[C@H](C(=O)N[C@H](CO)C(=O)N[C@H]1CCNC(=O)[C@H]([C@@H](C)O)NC(=O)[C@H](CCN)NC(=O)[C@H](CCN)NC(=O)[C@H](CC(C)C)NC(=O)[C@H](Cc2ccccc2)NC(=O)[C@H](CCN)NC1=O)[C@@H](C)O
Activity (Escherichia coli [19]): Active
